Source: ChEMBL document CHEMBL2169743, “Identification of novel 2-((1-(benzyl(2-hydroxy-2-phenylethyl)amino)-1-oxo-3-phenylpropan-2-yl)carbamoyl)benzoic acid analogues as BMP-2 stimulators” (J Med Chem, 2012)
Active and inactive are the calls of the source. The calls are words filed in the database; no cut-off is given here.

Legend:
Calvarial osteoblast [1] = test: Osteogenic activity in Sprague-Dawley rat calvarial osteoblasts assessed as BMP-2 level at 100 nM after 48 hrs by ELISA relative to control; type: functional
Calvarial osteoblast [2] = test: Osteogenic activity in Sprague-Dawley rat calvarial osteoblasts assessed as BMP-2 level at 0.1 nM after 48 hrs by ELISA relative to control; type: functional
Calvarial osteoblast [3] = test: Osteogenic activity in Sprague-Dawley rat calvarial osteoblasts assessed as BMP-2 level at 1 nM after 48 hrs by ELISA relative to control; type: functional
Calvarial osteoblast [4] = test: Osteogenic activity in Sprague-Dawley rat calvarial osteoblasts assessed as BMP-2 level at 10 nM after 48 hrs by ELISA relative to control; type: functional
Calvarial osteoblast [5] = test: Osteogenic activity in Sprague-Dawley rat calvarial osteoblasts assessed as BMP-2 level at 1000 nM after 48 hrs by ELISA relative to control; type: functional
Calvarial osteoblast [6] = test: Osteogenic activity in Sprague-Dawley rat calvarial osteoblasts assessed as BMP-2 mRNA expression at 0.1 to 1000 nM after 48 hrs by qPCR analysis relative to control; type: functional, cell-based
Rattus norvegicus [7] = test: Toxicity in Sprague-Dawley rat assessed as effect on aorta BMP-7 mRNA expression at 1 to 5 mg/kg/day after 2 weeks by qPCR analysis relative to vehicle-treated control; type: organism-based; settings: in vivo, 336 h
Rattus norvegicus [8] = test: Osteogenic activity in Sprague-Dawley rat femur drill-hole fracture model assessed as increase in bone volume/trabecular volume at 1 to 5 mg/kg/day after 2 weeks by micro-CT method relative to vehicle-treated control; type: functional, organism-based
How it was run: (§1)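 Same rat femoral drill-hole model: 10 rats/group, 1.0 or 5.0 mg·kg⁻¹·day⁻¹ or gum acacia vehicle for 2 weeks starting the day after injury. Femurs taken at autopsy; μCT of the drill-hole gives BV/TV, Tb.N, Tb.Th, Tb.Sp, Conn.Dens and SMI. Mean ± SEM.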

Rattus norvegicus [9] = species on record: Rattus norvegicus; test: Osteogenic activity in Sprague-Dawley rat femur drill-hole fracture model assessed as increase in callus regeneration after 2 weeks by calcein labeling-based confocal microscopy relative to vehicle-treated control; type: functional, organism-based
How it was run: (§2)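 Bilateral femoral diaphysis drill-hole (0.8 mm bit, 2 cm above knee) in rats, 10 per group. Daily dosing at 1.0 or 5.0 mg·kg⁻¹·day⁻¹, or gum acacia/water vehicle, from the day after injury for 2 weeks. Calcein 20 mg/kg i.p. given 2 days before autopsy. Acrylic-embedded 50 μm sections imaged by confocal microscopy; calcein intensity quantified. Mean ± SEM.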

Rattus norvegicus [10] = test: Osteogenic activity in Sprague-Dawley rat femur drill-hole fracture model assessed as increase in trabecular thickness at 1 to 5 mg/kg/day after 2 weeks by micro-CT method relative to vehicle-treated control; type: functional, organism-based; how it was run: as §1
MC3T3-E1 [11] = test: Inhibition of 20S proteasome in mouse MC3T3-E1 cells at 100 nM after 48 hrs by Bradford assay; type: cell-based
How it was run: (§3)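 MC3T3-E1 cells seeded at 2 × 10⁶/well and treated for 48 h. Lysed in HEPES pH 7.5/EDTA/NaCl/1% Triton X-100 on ice; protein measured by Bradford. 10 μg lysate incubated with fluorogenic 20S proteasome substrate for 1 h at 37 °C in the dark, fluorescence read at 380/460 nm. Lactacystin 25 μM as reference. Mean ± SEM, three independent experiments.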

Rattus norvegicus [12] = species on record: Rattus norvegicus; test: Osteogenic activity in Sprague-Dawley rat femur drill-hole fracture model assessed as increase in osteoblast formation after 2 weeks by calcein labeling-based confocal microscopy relative to vehicle-treated control; type: functional, organism-based; how it was run: as §2
Calvarial osteoblast [13] = test: Induction of Runx-2 mRNA expression in Sprague-Dawley rat calvarial osteoblasts at 10 nM after 72 hrs by qPCR analysis in presence of noggin; type: functional, cell-based
How it was run: (§4)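 Rat calvarial osteoblasts treated for 72 h with 10 nM compound, 100 ng/mL BMP-2 and 50 ng/mL noggin, alone or combined. Runx-2 and osteocalcin mRNA measured by qPCR. Data are mean ± SEM from three independent experiments.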

Rattus norvegicus [14] = test: Osteogenic activity in Sprague-Dawley rat femur drill-hole fracture model assessed as increase in trabecular number at 1 to 5 mg/kg/day after 2 weeks by micro-CT method relative to vehicle-treated control; type: functional, organism-based; how it was run: as §1
Rattus norvegicus [15] = test: Osteogenic activity in Sprague-Dawley rat femur drill-hole fracture model assessed as decrease in structure model index at 1 to 5 mg/kg/day after 2 weeks by micro-CT method relative to vehicle-treated control; type: functional, organism-based; how it was run: as §1
MC3T3-E1 [16] = test: Inhibition of 20S proteasome in mouse MC3T3-E1 cells after 48 hrs by Bradford assay; type: cell-based; how it was run: as §3
Rattus norvegicus [17] = test: Osteogenic activity in Sprague-Dawley rat femur drill-hole fracture model assessed as increase in connection density at 1 to 5 mg/kg/day after 2 weeks by micro-CT method relative to vehicle-treated control; type: functional, organism-based; how it was run: as §1
Rattus norvegicus [18] = test: Osteogenic activity in Sprague-Dawley rat femur drill-hole fracture model assessed as bone formation at 1 mg/kg/day after 2 weeks by calcein labeling-based confocal microscopy relative to vehicle-treated control; type: functional; how it was run: as §2
Rattus norvegicus [19] = test: Toxicity in Sprague-Dawley rat assessed as effect on cuspid valve BMP-4 mRNA expression at 1 to 5 mg/kg/day after 2 weeks by qPCR analysis relative to vehicle-treated control; type: organism-based; settings: in vivo, 336 h
Calvarial osteoblast [20] = test: Induction of […] mRNA expression in Sprague-Dawley rat calvarial osteoblasts at 10 nM by qPCR analysis; type: functional, cell-based; settings: TDE = time-dependent effect
How it was run: (§5)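 Primary calvarial osteoblasts from pooled 1–2-day-old Sprague–Dawley rat pups (both sexes), released by sequential Dispase/collagenase P digestion at 37 °C. Cells kept in osteoblast differentiation medium with 10 nM compound or vehicle and sampled at several time points (24 h up to 72 h) for qPCR. Results given as fold change, mean ± SEM, triplicate.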

Rattus norvegicus [21] = test: Toxicity in Sprague-Dawley rat assessed as effect on cuspid valve BMP-7 mRNA expression at 1 to 5 mg/kg/day after 2 weeks by qPCR analysis relative to vehicle-treated control; type: organism-based; settings: in vivo, 336 h
Rattus norvegicus [22] = test: Toxicity in Sprague-Dawley rat assessed as effect on cuspid valve BMP-2 mRNA expression at 1 to 5 mg/kg/day after 2 weeks by qPCR analysis relative to vehicle-treated control; type: organism-based; settings: in vivo, 336 h
Rattus norvegicus [23] = species on record: Rattus norvegicus; test: Osteogenic activity in Sprague-Dawley rat femur drill-hole fracture model assessed as increase in osteoblast recruitment after 2 weeks by calcein labeling-based confocal microscopy relative to vehicle-treated control; type: functional, organism-based; how it was run: as §2
Calvarial osteoblast [24] = test: Induction of Runx mRNA expression in Sprague-Dawley rat calvarial osteoblasts at 10 nM by qPCR analysis; type: functional, cell-based; settings: TDE = time-dependent effect; how it was run: as §5
Rattus norvegicus [25] = test: Toxicity in Sprague-Dawley rat assessed as effect on aorta BMP-2 mRNA expression at 1 to 5 mg/kg/day after 2 weeks by qPCR analysis relative to vehicle-treated control; type: organism-based; settings: in vivo, 336 h
Calvarial osteoblast [26] = test: Induction of […] mRNA expression in Sprague-Dawley rat calvarial osteoblasts at 10 nM after 72 hrs by qPCR analysis in presence of noggin; type: functional, cell-based; how it was run: as §4
Rattus norvegicus [27] = test: Osteogenic activity in Sprague-Dawley rat femur drill-hole fracture model assessed as bone formation at 5 mg/kg/day after 2 weeks by calcein labeling-based confocal microscopy relative to vehicle-treated control; type: functional; how it was run: as §2
Calvarial osteoblast [28] = test: Induction of BMP-2 mRNA expression in Sprague-Dawley rat calvarial osteoblasts at 10 nM by qPCR analysis; type: functional, cell-based; settings: TDE = time-dependent effect; how it was run: as §5
Rattus norvegicus [29] = test: Toxicity in Sprague-Dawley rat assessed as effect on aorta BMP-4 mRNA expression at 1 to 5 mg/kg/day after 2 weeks by qPCR analysis relative to vehicle-treated control; type: organism-based; settings: in vivo, 336 h
Calvarial osteoblast [30] = test: Induction of mineralization in Sprague-Dawley rat calvarial osteoblasts assessed as increase of mineralized nodule formation at 10 nM after 21 days by Alizarin Red S staining relative to vehicle-treated control; type: functional, cell-based
How it was run: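 Rat calvarial osteoblasts grown to 80% confluence, then plated at 25 000 cells/well in differentiation medium (growth medium plus 50 μg/mL ascorbic acid and […]) with 10 nM compound or vehicle. Medium changed every other day for 21 days. Cells fixed in 4% paraformaldehyde and stained with 40 mM Alizarin Red S (pH 4.5). Dye extracted with 10% acetic acid at 85 °C, neutralized, OD 405 nm read.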

Rattus norvegicus [31] = test: Osteogenic activity in Sprague-Dawley rat femur drill-hole fracture model assessed as decrease in trabecular spacing at 1 to 5 mg/kg/day after 2 weeks by micro-CT method relative to vehicle-treated control; type: functional, organism-based; how it was run: as §1
Calvarial osteoblast [32] = test: Induction of type 1 collagen mRNA expression in Sprague-Dawley rat calvarial osteoblasts at 10 nM by qPCR analysis; type: functional, cell-based; settings: TDE = time-dependent effect; how it was run: as §5

## O=C(O)c1ccccc1C(=O)NC(Cc1ccccc1)C(=O)NCC(OCc1ccccc1)c1ccccc1 (stereo not drawn)
Calvarial osteoblast [1]
  Activity: 117.2%
Calvarial osteoblast [2]
  Activity: 87.8%
Calvarial osteoblast [3]
  Activity: 107.27%
Calvarial osteoblast [4]
  Activity: 101.32%
Calvarial osteoblast [5]
  Activity: 93.6%

## N#CC(CN(Cc1ccccc1)C(=O)C(Cc1ccccc1)NC(=O)c1ccccc1C(=O)O)c1ccccc1 (stereo not drawn)
Calvarial osteoblast [1]
  Activity: 96.69%
Calvarial osteoblast [2]
  Activity: 83.6%
Calvarial osteoblast [3]
  Activity: 97.35%
Calvarial osteoblast [4]
  Activity: 89.28%
Calvarial osteoblast [5]
  Activity: 92.6%

## CC(=O)OC(CN(Cc1ccccc1)C(=O)C(Cc1ccccc1)NC(=O)c1ccccc1C(=O)O)c1ccccc1 (stereo not drawn)
Calvarial osteoblast [1]
  Activity: 98.76%
Calvarial osteoblast [2]
  Activity: 88.7%
Calvarial osteoblast [3]
  Activity: 89.49%
Calvarial osteoblast [4]
  Activity: 83.45%
Calvarial osteoblast [5]
  Activity: 100.6%

## O=C(O)c1ccccc1C(=O)NC(Cc1ccccc1)C(=O)N(Cc1ccccc1)CC(OCc1ccccc1)c1ccccc1 (stereo not drawn)
Calvarial osteoblast [1]
  Activity: 103.27%
Calvarial osteoblast [2]
  Activity: 89.8%
Calvarial osteoblast [3]
  Activity: 100.66%
Calvarial osteoblast [4]
  Activity: 98.34%
Calvarial osteoblast [5]
  Activity: 92.6%

## CC(=O)OC(CNC(=O)C(Cc1ccccc1)NC(=O)c1ccccc1C(=O)O)c1ccccc1 (stereo not drawn)
Calvarial osteoblast [1]
  Activity: 96.03%
Calvarial osteoblast [2]
  Activity: 106%
Calvarial osteoblast [3]
  Activity: 98.67%
Calvarial osteoblast [4]
  Activity: 98.33%
Calvarial osteoblast [5]
  Activity: 103%

## Cc1ccc(S(=O)(=O)OC(CN(Cc2ccccc2)C(=O)C(Cc2ccccc2)NC(=O)c2ccccc2C(=O)O)c2ccccc2)cc1 (stereo not drawn)
Calvarial osteoblast [1]
  Activity: 98.7%
Calvarial osteoblast [2]
  Activity: 122%
Calvarial osteoblast [3]
  Activity: 141.67%
Calvarial osteoblast [4]
  Activity: 109.39%
Calvarial osteoblast [5]
  Activity: 111%

## O=C(O)c1ccccc1C(=O)NC(Cc1ccccc1)C(=O)NCCc1ccccc1 (stereo not drawn)
Calvarial osteoblast [1]
  Activity: 166.11%
Calvarial osteoblast [2]
  Activity: 111%
Calvarial osteoblast [3]
  Activity: 122.8%
Calvarial osteoblast [6]
  Activity: Active
Calvarial osteoblast [4]
  Activity: 114.24%
Calvarial osteoblast [5]
  Activity: 132%

## O=C(OC(CN(Cc1ccccc1)C(=O)C(Cc1ccccc1)NC(=O)c1ccccc1C(=O)O)c1ccccc1)c1ccccc1 (stereo not drawn)
Calvarial osteoblast [1]
  Activity: 103.15%
Calvarial osteoblast [2]
  Activity: 98.4%
Calvarial osteoblast [3]
  Activity: 107.69%
Calvarial osteoblast [4]
  Activity: 103.15%
Calvarial osteoblast [5]
  Activity: 112%

## Cc1ccc(S(=O)(=O)OC(CNC(=O)C(Cc2ccccc2)NC(=O)c2ccccc2C(=O)O)c2ccccc2)cc1 (stereo not drawn)
Calvarial osteoblast [1]
  Activity: 114.88%
Calvarial osteoblast [2]
  Activity: 119%
Calvarial osteoblast [3]
  Activity: 131.75%
Calvarial osteoblast [4]
  Activity: 111.78%
Calvarial osteoblast [5]
  Activity: 104%

## O=C(O)c1ccccc1C(=O)NC(Cc1ccccc1)C(=O)N(Cc1ccccc1)CC(O)c1ccccc1 (stereo not drawn)
Rattus norvegicus [7]
  Activity: Non-toxic
Rattus norvegicus [8]
  Activity: Active
Rattus norvegicus [9]
  Activity: Dose-dependent effect
Calvarial osteoblast [1]
  Activity: 137.2%
Rattus norvegicus [10]
  Activity: Active
MC3T3-E1 [11]
  inhibition: inactive
Rattus norvegicus [12]
  Activity: Dose-dependent effect
Calvarial osteoblast [13]
  Activity: inactive
Rattus norvegicus [14]
  Activity: Active
Calvarial osteoblast [2]
  Activity: 140%
Rattus norvegicus [15]
  Activity: Active
MC3T3-E1 [16]
  inhibition: Dose-dependent effect
Calvarial osteoblast [3]
  Activity: 159.5%
Rattus norvegicus [17]
  Activity: Active
Rattus norvegicus [18]
  fold change (FC): 2.16
Rattus norvegicus [19]
  Activity: Non-toxic
Calvarial osteoblast [20]
  Activity: tde
Rattus norvegicus [21]
  Activity: Non-toxic
Calvarial osteoblast [6]
  Activity: Active
Calvarial osteoblast [4]
  Activity: 155.6%
Calvarial osteoblast [5]
  Activity: 133%
Rattus norvegicus [22]
  Activity: Non-toxic
Rattus norvegicus [23]
  Activity: Dose-dependent effect
Calvarial osteoblast [24]
  Activity: tde
Rattus norvegicus [25]
  Activity: Non-toxic
Calvarial osteoblast [26]
  Activity: inactive
Rattus norvegicus [27]
  fold change (FC): 3.12
Calvarial osteoblast [28]
  Activity: tde
Rattus norvegicus [29]
  Activity: Non-toxic
Calvarial osteoblast [30]
  Activity: Active
Rattus norvegicus [31]
  Activity: Active
Calvarial osteoblast [32]
  Activity: tde
